Laboratory results: ChEMBL document CHEMBL1125826, “Synthesis and biological activity of 5-amino- and 5-hydroxyquinolones, and the overwhelming influence of the remote N1-substituent in determining the structure-activity relationship” (1991)
Converted amounts (≈) assume the structure as drawn.

How the values were obtained:
Assay type in all cases: functional
[1] = target: DNA gyrase (Escherichia coli) (UniProt P0AES6+P0AES4); test: Minimum inhibitory concentration against Escherichia coli DNA-gyrase in supercoiling assay
[2] = tested on: Enterobacter cloacae; test: Antibacterial activity was determined against gram negative organism, Enterobacter cloacae MA2646; details: Enterobacter cloacae; read-out: MIC
[3] = tested on: Escherichia coli; test: Antibacterial activity was determined against gram negative organism, Escherichia coli vogel; details: Escherichia coli; read-out: MIC
In short: (§1)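 MIC (µg/mL) by standard microtitration against a panel of 10 Gram-positive and Gram-negative organisms; values averaged from multiple experiments.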

[4] = tested on: Escherichia coli; test: The in vivo potency was determined in female charles river CD-1 mice infected with Escherichia coli after peroral administration; details: for ED50: Escherichia coli, po, read-out: PD50
In short: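 Acute lethal systemic infection in female CD-1 mice, 16 mice per route; single dose given orally by gavage at the time of challenge; median protective dose (PD50, mg/kg) determined.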

[5] = tested on: Escherichia coli; test: The in vivo potency was determined in female charles river CD-1 mice infected with Escherichia coli after sc administration; details: Escherichia coli, sc; read-out: PD50
In short: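 Acute lethal systemic infection in female CD-1 mice, 16 mice per route; single subcutaneous dose given at the time of challenge; median protective dose (PD50, mg/kg) determined.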

[6] = tested on: Klebsiella pneumoniae; test: Antibacterial activity was determined against gram negative organism, Klebsiella pneumoniae MGH-2; details: Klebsiella pneumoniae; read-out: MIC; in short: as §1
[7] = tested on: Pseudomonas aeruginosa; test: Antibacterial activity was determined against gram negative organism, Pseudomonas aeruginosa UI-18; details: Pseudomonas aeruginosa; read-out: MIC; in short: as §1
[8] = tested on: Bacteria; test: Antibacterial activity was determined against gram negative organism, Providencia rettgeri. M1771; details: Bacteria; read-out: MIC; in short: as §1
[9] = tested on: Staphylococcus aureus; test: Antibacterial activity was determined against gram positive organism, Staphylococcus aureus H228; details: Staphylococcus aureus; read-out: MIC; in short: as §1
[10] = tested on: Streptococcus pneumoniae; test: Antibacterial activity was determined against gram positive organism, Streptococcus pneumoniae SV-1; details: Streptococcus pneumoniae; read-out: MIC; in short: as §1
[11] = tested on: Enterococcus faecalis; test: Antibacterial activity was determined against gram positive organism, Streptococcus faecalis MGH-2; details: Enterococcus faecalis; read-out: MIC; in short: as §1
[12] = tested on: Staphylococcus aureus; test: Antibacterial activity was determined against gram positive organism, Staphylococcus aureus UC76; in short: as §1
[13] = tested on: Streptococcus pyogenes; test: Antibacterial activity was determined against gram positive organism, Streptococcus pyogenes C203; details: Streptococcus pyogenes; read-out: MIC; in short: as §1
[14] = tested on: Bacteria; test: MIC ratio measured as the mean MICs of gram-negative bacteria
In short: (§2)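 Geometric mean of the microtitration MICs (µg/mL) over the Gram-negative organisms, and separately over the Gram-positive organisms, of the 10-strain panel; individual MICs averaged from multiple experiments.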

[15] = tested on: Bacteria; test: MIC ratio measured as the mean MICs of gram-positive bacteria; in short: as §2
[16] = Staphylococcus aureus, read-out: MIC

Row | Compound | MIC [1] [µg/mL] | MIC [2] [µg/mL] | MIC [3] [µg/mL] | ED50 [4] [mg/kg] | ED50 [5] [mg/kg] | MIC [6] [µg/mL] | MIC [7] [µg/mL] | MIC [8] [µg/mL] | MIC [9] [µg/mL] | MIC [10] [µg/mL] | MIC [11] [µg/mL] | MIC [12, 16] [µg/mL] | MIC [13] [µg/mL] | Geometric mean MIC over Gram-negative bacteria (µg/mL) [14] | Geometric mean MIC over Gram-positive bacteria (µg/mL) [15] | PD50 [4] [mg/kg] | MIC [12] [µg/mL]
1 | O=C(O)c1cn(C2CC2)c2cc(N3CCNCC3)c(F)c(O)c2c1=O | 1 (≈ 2.88 µM) | 0.05 (≈ 0.144 µM) | 0.025 (≈ 0.072 µM) | 3 | 0.1 | 0.1 (≈ 0.288 µM) | 0.4 (≈ 1.15 µM) | 0.1 (≈ 0.288 µM) | 3.1 (≈ 8.92 µM) | 0.8 (≈ 2.3 µM) | 0.8 (≈ 2.3 µM) | 0.2 (≈ 0.576 µM) | 0.4 (≈ 1.15 µM) | – | – | – | –
2 | CC1COc2c(N3CCC(N)C3)c(F)c(N)c3c(=O)c(C(=O)O)cn1c23 (stereo not drawn) | 2.5 (≈ 6.9 µM) | 0.8 (≈ 2.21 µM) | 0.4 (≈ 1.1 µM) | > 100 | 23 | 0.4 (≈ 1.1 µM) | 1.6 (≈ 4.42 µM) | 1.6 (≈ 4.42 µM) | 0.8 (≈ 2.21 µM) | 0.8 (≈ 2.21 µM) | 0.8 (≈ 2.21 µM) | 0.2 (≈ 0.552 µM) | 1.6 (≈ 4.42 µM) | 0.8 | 0.7 | – | –
3 | CC1CN(c2c(F)cc3c(=O)c(C(=O)O)cn(C4CC4)c3c2F)CC(C)N1 (stereo not drawn) | 2.5 (≈ 6.62 µM) | 0.05 (≈ 0.132 µM) | 0.05 (≈ 0.132 µM) | – | 0.4 | 0.1 (≈ 0.265 µM) | 0.4 (≈ 1.06 µM) | 0.2 (≈ 0.53 µM) | 0.2 (≈ 0.53 µM) | 0.4 (≈ 1.06 µM) | 0.4 (≈ 1.06 µM) | 0.05 (≈ 0.132 µM) | 0.4 (≈ 1.06 µM) | 0.11 | 0.23 | 0.8 | –
4 | CCNCC1CCN(c2c(F)c(N)c3c(=O)c(C(=O)O)cn4c3c2OCC4C)C1 (stereo not drawn) | 7.5 (≈ 18.5 µM) | 1.6 (≈ 3.96 µM) | 0.8 (≈ 1.98 µM) | > 100 | 8 | 0.8 (≈ 1.98 µM) | 12.5 (≈ 30.9 µM) | 3.1 (≈ 7.66 µM) | 0.8 (≈ 1.98 µM) | 0.4 (≈ 0.989 µM) | 0.4 (≈ 0.989 µM) | 0.1 (≈ 0.247 µM) | 0.1 (≈ 0.247 µM) | 2.09 | 0.26 | – | –
5 | O=C(O)c1cn(C2CC2)c2c(Cl)c(N3CCNCC3)c(F)cc2c1=O | 0.5 (≈ 1.37 µM) | 0.025 (≈ 0.0683 µM) | 0.025 (≈ 0.0683 µM) | 0.8 | 0.4 | 0.05 (≈ 0.137 µM) | 0.4 (≈ 1.09 µM) | 0.1 (≈ 0.273 µM) | 0.1 (≈ 0.273 µM) | 0.1 (≈ 0.273 µM) | 0.4 (≈ 1.09 µM) | 0.05 (≈ 0.137 µM) | 0.2 (≈ 0.547 µM) | 0.066 | 0.13 | – | –
6 | CC1COc2c(N3CCC(N)C3)c(F)cc3c(=O)c(C(=O)O)cn1c23 (stereo not drawn) | 0.75 (≈ 2.16 µM) | 0.4 (≈ 1.15 µM) | 0.4 (≈ 1.15 µM) | 29 | 2 | 0.4 (≈ 1.15 µM) | 0.4 (≈ 1.15 µM) | 0.8 (≈ 2.3 µM) | 1.6 (≈ 4.61 µM) | 0.8 (≈ 2.3 µM) | 1.6 (≈ 4.61 µM) | – | 0.2 (≈ 0.576 µM) | 0.46 | 0.53 | – | 0.1 (≈ 0.288 µM)
7 | CCNCC1CCN(c2c(F)cc3c(=O)c(C(=O)O)cn4c3c2OCC4C)C1 (stereo not drawn) | 0.5 (≈ 1.28 µM) | 0.2 (≈ 0.514 µM) | 0.2 (≈ 0.514 µM) | > 100 | 11 | 0.4 (≈ 1.03 µM) | 0.8 (≈ 2.05 µM) | 0.8 (≈ 2.05 µM) | 0.2 (≈ 0.514 µM) | 0.1 (≈ 0.257 µM) | 0.1 (≈ 0.257 µM) | 0.025 (≈ 0.0642 µM) | 0.013 (≈ 0.0334 µM) | 0.4 | 0.057 | – | –
8 | CCNCC1CCN(c2cc3c(c(N)c2F)c(=O)c(C(=O)O)cn3C2CC2)C1 (stereo not drawn) | 1 (≈ 2.57 µM) | 0.1 (≈ 0.257 µM) | 0.1 (≈ 0.257 µM) | 90 | 3 | 0.2 (≈ 0.515 µM) | 0.8 (≈ 2.06 µM) | 0.8 (≈ 2.06 µM) | 0.2 (≈ 0.515 µM) | 0.05 (≈ 0.129 µM) | 0.025 (≈ 0.0644 µM) | 0.025 (≈ 0.0644 µM) | 0.1 (≈ 0.257 µM) | 0.26 | 0.057 | – | –
9 | Nc1c(F)c(N2CCNCC2)cc2c1c(=O)c(C(=O)O)cn2C1CC1 | 1 (≈ 2.89 µM) | 0.013 (≈ 0.0375 µM) | 0.013 (≈ 0.0375 µM) | 4 | 0.3 | 0.025 (≈ 0.0722 µM) | 0.8 (≈ 2.31 µM) | 0.025 (≈ 0.0722 µM) | 0.1 (≈ 0.289 µM) | 0.1 (≈ 0.289 µM) | 0.1 (≈ 0.289 µM) | 0.025 (≈ 0.0722 µM) | 0.2 (≈ 0.577 µM) | 0.038 | 0.087 | – | –
10 | CC1CN(c2c(F)cc3c(=O)c(C(=O)O)cn(C4CC4)c3c2F)CCN1 (stereo not drawn) | 1 (≈ 2.75 µM) | 0.05 (≈ 0.138 µM) | 0.025 (≈ 0.0688 µM) | 0.8 | 0.4 | 0.025 (≈ 0.0688 µM) | 0.4 (≈ 1.1 µM) | 0.1 (≈ 0.275 µM) | 0.2 (≈ 0.55 µM) | 0.4 (≈ 1.1 µM) | 0.4 (≈ 1.1 µM) | 0.1 (≈ 0.275 µM) | 0.4 (≈ 1.1 µM) | 0.066 | 0.26 | – | –
11 | CCNCC1CCN(c2c(F)cc3c(=O)c(C(=O)O)cn(C4CC4)c3c2Cl)C1 (stereo not drawn) | 0.25 (≈ 0.613 µM) | 0.05 (≈ 0.123 µM) | 0.05 (≈ 0.123 µM) | 4 | 1 | 0.1 (≈ 0.245 µM) | 0.8 (≈ 1.96 µM) | 0.2 (≈ 0.49 µM) | 0.013 (≈ 0.0319 µM) | 0.003 (≈ 0.00736 µM) | 0.013 (≈ 0.0319 µM) | 0.003 (≈ 0.00736 µM) | 0.006 (≈ 0.0147 µM) | 0.13 | 0.006 | – | –
